Active and inactive are the calls of the source. The calls are words filed in the database; no cut-off is given here.
Legend:
[1] = target: Serine/threonine-protein kinase PLK1 (Homo sapiens, UniProt P53350); test: Inhibition of human PLK1 expressed in baculovirus infected in Trichoplusia ni cells using Biotin-Ahx-SFNDTLDFD as substrate in presence of ATP by TopCount scintillation proximity assay; design: species or system Trichoplusia ni cell
Method in brief: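 Baculovirus-expressed PLK1 kinase domain (2 nmol/L) in 25 mmol/L HEPES pH 7.2, 15 mmol/L MgCl2, 1 μmol/L ATP plus [γ-33P]ATP, 1 μmol/L biotinylated peptide substrate, BSA and DTT; 1–1.5 h at 22°C. Stopped with EDTA/streptavidin SPA beads. Signal above EDTA background converted to percent inhibition versus DMSO-only wells.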

[2] = target: CDK1/Cyclin A (Homo sapiens, UniProt P06493); test: Inhibition of CDK1/cyclin A (unknown origin); type: protein-complex assay
[3] = target: Proto-oncogene tyrosine-protein kinase Src (Homo sapiens, UniProt P12931); test: Inhibition of c-src (unknown origin)
[4] = tested on: BT-474; test: Antiproliferative activity against human BT-474 cells assessed as inhibition of cell growth; type: functional, cell-based
[5] = tested on: HeLa; test: Antiproliferative activity against human HeLa cells assessed as inhibition of cell growth; type: functional, cell-based
[6] = Selectivity ratio of IC50 for cytotoxicity against human HDF cells to IC50 for anti-proliferative activity against human HeLa cells; type: toxicity, cell-based; details: HDF cells versus HeLa cells, read-out: Ratio IC50
[7] = Selectivity ratio of IC50 for cytotoxicity against human HDF cells to IC50 for antiproliferative activity against human HCT-116 cells; type: toxicity, cell-based; details: HDF cells versus HCT-116 cells
[8] = Selectivity ratio of IC50 for cytotoxicity against human HDF cells to IC50 for antiproliferative activity against human HN5 cells; type: toxicity, cell-based; details: HDF cells versus HN5 cells
[9] = Selectivity ratio of IC50 for cytotoxicity against human HDF cells to IC50 for antiproliferative activity against human PC-3 cells; type: toxicity, cell-based; details: HDF cells versus PC-3 cells
[10] = Inhibition of p53-PLK1 in human HeLa cells assessed as inhibition of p53 phosphorylation at Ser15 residue by ELISA analysis; type: cell-based
Method in brief: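 HeLa Tet-On cells carrying tet-inducible p53-PLK1 kinase-domain fusion (T210D), induced overnight with 125 ng/mL doxycycline; ten 3-fold dilutions (30–0.00152 μmol/L final, 0.3% DMSO, 5% serum) for 1 h. Lysates captured on anti-p53-coated plates overnight at 4°C; phospho-Ser15 and total p53 detected with HRP secondary/TMB, A450. IC50 from curve fit.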

[11] = tested on: NCI-H460; test: Antiproliferative activity against human NCI-H460 cells assessed as outgrowth of cells at 0.37 micromol/L incubated for 72 hrs; type: functional, cell-based; details: dose 0.37 µmol/L
Method in brief: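 HDF seeded at 1,300 and H460 at 600 per well in 96-well plates. After 24 h, exposed to vehicle (0.3% DMSO) or compound at 0.37–30 μmol/L for 72 h. Wells were then washed with PBS and refed with drug-free medium containing gentamicin. Regrowth was followed by methylene blue staining at set time points over 13 days in total.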

[12] = tested on: NHDF; test: Induction of cell cycle arrest in human HDF cells assessed as accumulation of cells at G2-M phase at 3 micromol/L incubated for 24 hrs by propidium iodide staining based flow cytometry analysis (reference value: 22.6 %); type: toxicity; details: 3 µM, dose 3 µmol/L
Method in brief: (§1)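 Cells seeded in six-well plates at densities that keep them in log growth (HDF 120,000, 60,000 or 30,000; H460 100,000, 50,000 or 25,000 per well for 24, 48 or 72 h). Treated with 1 or 3 μmol/L. Floating and adherent cells collected, ethanol-fixed, permeabilized with Triton X-100 and stained with propidium iodide. DNA content read by flow cytometry as % singlet cells.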

[13] = tested on: NHDF; test: Induction of cell cycle arrest in human HDF cells assessed as accumulation of cells at Sub-2N phase at 3 micromol/L incubated for 24 hrs by propidium iodide staining based flow cytometry analysis (reference value: 0.2 %); type: toxicity; details: 3 µM, dose 3 µmol/L; method in brief: as §1
[14] = tested on: NHDF; test: Induction of cell cycle arrest in human HDF cells assessed as accumulation of cells at S phase at 3 micromol/L incubated for 48 hrs by propidium iodide staining based flow cytometry analysis (reference value: 4.7 %); type: toxicity; details: 3 µM, dose 3 µmol/L; method in brief: as §1
[15] = tested on: NHDF; test: Induction of cell cycle arrest in human HDF cells assessed as accumulation of cells at Sub-2N phase at 3 micromol/L incubated for 48 hrs by propidium iodide staining based flow cytometry analysis (reference value: 0.5 %); type: toxicity; details: 3 µM, dose 3 µmol/L; method in brief: as §1
[16] = tested on: NHDF; test: Induction of cell cycle arrest in human HDF cells assessed as accumulation of cells at G2-M phase at 3 micromol/L incubated for 72 hrs by propidium iodide staining based flow cytometry analysis (reference value: 8.2 %); type: toxicity; details: 3 µM, dose 3 µmol/L; method in brief: as §1
[17] = tested on: NHDF; test: Induction of cell cycle arrest in human HDF cells assessed as accumulation of cells at Sub-2N phase at 1 micromol/L incubated for 72 hrs by propidium iodide staining based flow cytometry analysis (reference value: 0.7 %); type: toxicity; details: 1 µM, dose 1 µmol/L; method in brief: as §1
[18] = tested on: NHDF; test: Induction of cell cycle arrest in human HDF cells assessed as accumulation of cells at Sub-2N phase at 3 micromol/L incubated for 72 hrs by propidium iodide staining based flow cytometry analysis (reference value: 0.7 %); type: toxicity; details: 3 µM, dose 3 µmol/L; method in brief: as §1
[19] = tested on: NCI-H460; test: Induction of cell cycle arrest in human NCI-H460 cells assessed as accumulation of cells at S phase at 3 micromol/L incubated for 24 hrs by propidium iodide staining based flow cytometry analysis (reference value: 23.2 %); type: functional; details: dose 3 µmol/L, at 3 µM
[20] = tested on: NCI-H460; test: Induction of cell cycle arrest in human NCI-H460 cells assessed as accumulation of cells at >4N phase at 3 micromol/L incubated for 24 hrs by propidium iodide staining based flow cytometry analysis (reference value: 1.2 %); type: functional; details: dose 3 µmol/L, at 3 µM; method in brief: as §1
[21] = tested on: NCI-H460; test: Induction of cell cycle arrest in human NCI-H460 cells assessed as accumulation of cells at S phase at 1 micromol/L incubated for 48 hrs by propidium iodide staining based flow cytometry analysis (reference value: 18.5 %); type: functional; details: dose 1 µmol/L, at 1 µM
[22] = tested on: NCI-H460; test: Induction of cell cycle arrest in human NCI-H460 cells assessed as accumulation of cells at S phase at 3 micromol/L incubated for 48 hrs by propidium iodide staining based flow cytometry analysis (reference value: 18.5 %); type: functional; details: dose 3 µmol/L, at 3 µM
[23] = tested on: NCI-H460; test: Induction of cell cycle arrest in human NCI-H460 cells assessed as accumulation of cells at >4N phase at 1 micromol/L incubated for 48 hrs by propidium iodide staining based flow cytometry analysis (reference value: 0.9 %); type: functional; details: dose 1 µmol/L, at 1 µM; method in brief: as §1
[24] = tested on: NCI-H460; test: Induction of cell cycle arrest in human NCI-H460 cells assessed as accumulation of cells at G1 phase at 1 micromol/L incubated for 72 hrs by propidium iodide staining based flow cytometry analysis (reference value: 58.2 %); type: functional; details: dose 1 µmol/L, at 1 µM; method in brief: as §1
[25] = tested on: NCI-H460; test: Induction of cell cycle arrest in human NCI-H460 cells assessed as accumulation of cells at G2-M phase at 1 micromol/L incubated for 72 hrs by propidium iodide staining based flow cytometry analysis (reference value: 18.2 %); type: functional; details: dose 1 µmol/L
[26] = tested on: NCI-H460; test: Induction of cell cycle arrest in human NCI-H460 cells assessed as accumulation of cells at Sub-2N phase at 1 micromol/L incubated for 72 hrs by propidium iodide staining based flow cytometry analysis (reference value: 2.1 %); type: functional; details: dose 1 µmol/L, at 1 µM

Serine/threonine-protein kinase PLK1, sequence (P53350 whole entry, the tested form may be a part): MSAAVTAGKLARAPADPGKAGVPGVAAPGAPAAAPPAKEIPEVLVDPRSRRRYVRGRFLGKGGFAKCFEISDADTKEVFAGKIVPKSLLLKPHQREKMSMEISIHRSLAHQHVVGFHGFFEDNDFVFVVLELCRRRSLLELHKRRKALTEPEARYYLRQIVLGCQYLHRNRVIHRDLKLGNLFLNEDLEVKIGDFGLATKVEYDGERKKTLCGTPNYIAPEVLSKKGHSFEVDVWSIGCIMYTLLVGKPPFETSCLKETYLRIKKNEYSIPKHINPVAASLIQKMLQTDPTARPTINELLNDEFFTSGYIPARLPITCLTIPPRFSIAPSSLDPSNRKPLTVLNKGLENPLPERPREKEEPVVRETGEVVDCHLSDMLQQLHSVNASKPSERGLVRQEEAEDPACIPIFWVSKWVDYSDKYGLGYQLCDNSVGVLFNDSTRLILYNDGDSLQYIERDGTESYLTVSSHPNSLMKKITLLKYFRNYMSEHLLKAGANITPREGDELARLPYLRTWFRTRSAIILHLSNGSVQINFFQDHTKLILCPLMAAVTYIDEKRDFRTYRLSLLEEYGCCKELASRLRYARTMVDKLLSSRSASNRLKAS
Proto-oncogene tyrosine-protein kinase Src, sequence (P12931 2-536 limits assumed): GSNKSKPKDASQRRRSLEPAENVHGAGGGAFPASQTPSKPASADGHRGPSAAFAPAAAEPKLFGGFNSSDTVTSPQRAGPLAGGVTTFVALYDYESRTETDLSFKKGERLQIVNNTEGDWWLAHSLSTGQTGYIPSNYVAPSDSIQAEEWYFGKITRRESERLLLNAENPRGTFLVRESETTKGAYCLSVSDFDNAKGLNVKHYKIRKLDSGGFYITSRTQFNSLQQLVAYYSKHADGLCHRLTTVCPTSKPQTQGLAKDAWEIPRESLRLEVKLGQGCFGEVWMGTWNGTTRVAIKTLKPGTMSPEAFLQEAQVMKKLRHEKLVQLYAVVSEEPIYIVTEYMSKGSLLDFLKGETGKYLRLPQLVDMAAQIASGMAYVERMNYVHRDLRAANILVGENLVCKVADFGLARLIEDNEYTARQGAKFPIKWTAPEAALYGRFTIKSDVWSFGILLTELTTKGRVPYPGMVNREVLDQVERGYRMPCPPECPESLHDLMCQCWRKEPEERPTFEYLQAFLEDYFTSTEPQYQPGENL
CDK1/Cyclin A, sequence (P06493 whole entry): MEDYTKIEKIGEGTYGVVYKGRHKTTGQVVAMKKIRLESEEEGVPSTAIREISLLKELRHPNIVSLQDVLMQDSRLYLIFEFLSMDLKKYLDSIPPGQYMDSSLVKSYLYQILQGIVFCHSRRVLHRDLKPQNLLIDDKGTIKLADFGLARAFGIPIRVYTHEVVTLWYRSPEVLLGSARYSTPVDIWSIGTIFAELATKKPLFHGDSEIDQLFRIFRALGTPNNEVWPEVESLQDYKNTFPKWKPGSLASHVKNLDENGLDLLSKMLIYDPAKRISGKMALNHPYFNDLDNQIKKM
CDK1/Cyclin A, sequence (P20248 whole entry, further chain): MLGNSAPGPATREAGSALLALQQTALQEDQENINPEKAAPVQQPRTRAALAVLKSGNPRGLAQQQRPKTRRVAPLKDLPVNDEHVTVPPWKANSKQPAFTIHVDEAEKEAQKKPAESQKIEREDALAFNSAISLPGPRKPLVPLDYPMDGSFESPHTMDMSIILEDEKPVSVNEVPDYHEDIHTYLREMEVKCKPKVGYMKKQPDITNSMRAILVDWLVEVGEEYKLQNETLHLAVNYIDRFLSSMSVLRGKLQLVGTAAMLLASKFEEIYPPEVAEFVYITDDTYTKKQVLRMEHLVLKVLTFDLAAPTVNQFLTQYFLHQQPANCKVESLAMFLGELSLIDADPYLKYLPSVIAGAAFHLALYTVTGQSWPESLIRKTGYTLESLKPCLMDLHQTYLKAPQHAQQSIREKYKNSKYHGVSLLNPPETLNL

IC50 [1]: 0.0022 µM
IC50 [2]: > 10 µM
IC50 [3]: > 10 µM
IC50 [4]: 0.57 µM
IC50 [5]: 0.11 µM
IC50 [10]: 0.14 µM
Structure (SMILES): COc1cc2ncn(-c3cc(OCc4ccccc4C(F)(F)F)c(C(N)=O)s3)c2cc1OC [GW843682X]
selectivity ratio [6]: > 10
selectivity ratio [7]: 8.8
selectivity ratio [8]: 9
selectivity ratio [9]: 0.9
Activity [11]: Active
Activity [12]: 65.6%
Activity [13]: 0.2%
Activity [14]: 5.9%
Activity [15]: 2.3%
Activity [16]: 52.7%
Activity [17]: 1.3%
Activity [18]: 9.1%
Activity [19]: 8.4%
Activity [20]: 6.2%
Activity [21]: 24.3%
Activity [22]: 8%
Activity [23]: 29%
Activity [24]: 2.5%
Activity [25]: 10.6%
Activity [26]: 16%

Reference: ChEMBL document CHEMBL5661972, “In vitro biological activity of a novel small-molecule inhibitor of polo-like kinase 1” (Mol Cancer Ther, 2007)
